High-throughput results from PubChem.
T cruzi growth-1: blocks T. cruzi growth in NIH3T3 culture; T. cruzi beta-gal in NIH3T3, GalScreen luminescence, 90 h; inhibition, % at 8.34 µM; hit rate 5.9% among 77,000;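 active = mean inhibition above about 93%, with at least 55% of replicates each passing it, limit read from the data, passing the limit was not always enough; inconclusive = only one of those two conditions holds; inactive = neither condition holds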
KDM4C inh: KDM4C (human) demethylase inhibition; GST-KDM4C 2-372, H3K9me3 peptide, LANCE TR-FRET; AID 720574; hit rate 0.15% among 96,000; Q9H3R0; inhibition, % at 12.5 µM;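 active = mean replicate inhibition above about 25%, with at least 55% of replicates also reaching it, limit read from the data, passing the limit was not always enough; inconclusive = only one of those two conditions met; inactive = neither condition met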
Target sequence (Q9H3R0 2-372 limits assumed): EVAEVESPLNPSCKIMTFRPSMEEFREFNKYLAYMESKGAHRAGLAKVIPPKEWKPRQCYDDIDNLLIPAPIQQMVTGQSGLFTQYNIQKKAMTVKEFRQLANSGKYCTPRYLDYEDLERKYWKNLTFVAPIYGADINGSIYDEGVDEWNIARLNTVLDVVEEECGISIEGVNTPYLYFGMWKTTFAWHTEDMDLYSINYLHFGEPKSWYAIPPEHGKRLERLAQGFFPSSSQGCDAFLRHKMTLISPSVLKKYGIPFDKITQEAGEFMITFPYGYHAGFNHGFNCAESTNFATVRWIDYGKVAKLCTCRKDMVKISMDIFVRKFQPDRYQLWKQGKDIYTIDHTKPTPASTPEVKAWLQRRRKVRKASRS
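Assay system: GST-GASC-1 enzyme fragment 2-372 | Amount: 10 nM enzyme | Medium: HEPES buffer, pH 7.5, plus ascorbate | Reagent: H3K9me3 peptide substrate, Fe(II), 2-oxoglutarate | Doses: Single-point compound screen | Incubation: 30 min demethylation and 1 h detection at room temperature | Measured by: LANCE TR-FRET, excitation 340 nm, emissions 618 and 671 nm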
Pf Dd2 inh: blocks growth of Plasmodium falciparum Dd2 parasites; AID 1159554; P. falciparum Dd2 growth, SYBR Green, 72 h; hits give low values; hit rate 2.3% among 94,000; activity change, % at 10 µM; in the data active = activity change below about -80%; inconclusive = no clear call, values can overlap the other calls
IDH1 R132H inh: inhibitors of human IDH1 R132H. O75874. IDH1 R132H reductase, diaphorase/resazurin fluorescence, 60 min. inhibition, % at 10 µM. hit rate 0.18% among 70,000; in the data active = inhibition above about 34%; inconclusive = no clear call, values can overlap the other calls; inactive = below about 11%
Target sequence (O75874 whole entry R132H): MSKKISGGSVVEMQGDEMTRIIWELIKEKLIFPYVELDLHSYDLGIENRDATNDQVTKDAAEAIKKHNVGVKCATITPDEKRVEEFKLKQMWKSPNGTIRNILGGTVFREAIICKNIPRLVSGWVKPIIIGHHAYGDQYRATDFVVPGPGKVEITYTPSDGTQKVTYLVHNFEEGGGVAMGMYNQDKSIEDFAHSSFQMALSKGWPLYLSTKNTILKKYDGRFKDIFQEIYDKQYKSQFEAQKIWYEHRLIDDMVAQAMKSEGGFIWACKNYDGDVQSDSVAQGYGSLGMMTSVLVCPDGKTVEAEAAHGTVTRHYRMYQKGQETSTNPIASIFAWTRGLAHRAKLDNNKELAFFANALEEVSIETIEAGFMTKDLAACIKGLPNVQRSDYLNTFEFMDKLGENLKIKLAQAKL
T cruzi growth-2: inhibitors of T. cruzi proliferation. inhibition, % at 8.35 µM. hit rate 72% among 5,600. AID 651739. shares compounds with T cruzi growth-1. T. cruzi beta-gal in NIH3T3, GalScreen luminescence, 90 h;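 active = mean replicate inhibition above about 95% and at least 55% of replicates individually reaching it, limit read from the data; inconclusive = only one of the two criteria is met; inactive = neither criterion is met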
T cruzi growth-3: Trypanosoma cruzi proliferation inhibition. shares compounds with T cruzi growth-1. T. cruzi beta-gal in NIH3T3, GalScreen luminescence, 90 h. inhibition, % at 2.09 µM. hit rate 21% among 5,600;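 active = mean inhibition above about 95%, with at least 55% of replicates also reaching it, limit read from the data; inconclusive = meets just one of the two conditions; inactive = meets neither condition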
NIH3T3 tox: cytotoxicity in mouse NIH/3T3 fibroblasts; cytotoxicity (signal decrease), % at 8.35 µM; AID 651742; shares compounds with T cruzi growth-1; NIH/3T3 viability, CellTiter-Glo ATP luminescence, 90 h; hit rate 14% among 5,600;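 active = mean signal decrease across replicates above about 35% based on untreated-well scatter, with enough replicates individually passing, limit read from the data; inconclusive = no rule stated though some were filed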
NIH3T3 tox 2: NIH/3T3 (mouse) viability loss | shares compounds with T cruzi growth-1 | NIH/3T3 viability, CellTiter-Glo ATP luminescence, 90 h | inhibition, % at 24.9 µM | hit rate 56% among 5,600 | AID 651744;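 active = mean loss of cell viability signal at or above a set limit, and enough replicates individually reaching it; inconclusive = meets only the mean limit or only the replicate share; inactive = meets neither condition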
Of the large screens only hits and unclear results are named; the others gave an inactive call (follow-up assays come after a bar, where shown). This is a sample that favours compounds with a hit; in the whole collection about 5.8% have one here.

C[C@H](CO)N1C[C@H](C)[C@@H](CN(C)Cc2ccc(-c3ccccc3)cc2)Oc2ccc(NC(=O)C3CC3)cc2CC1=O	T cruzi growth-1 104.7 | T cruzi growth-2 105.7 | T cruzi growth-3 inactive | NIH3T3 tox inactive | NIH3T3 tox 2 104.6
Cc1nnc(SCC(=O)Nc2ccc(I)cc2C(C)C)s1	none (no result: T cruzi growth-1, KDM4C inh, Pf Dd2 inh)
CCCC#Cc1ccc([C@H]2[C@H](C#N)N(S(=O)(=O)c3cccc(F)c3)[C@H]2CO)cc1	T cruzi growth-1 98 (no result: IDH1 R132H inh) | T cruzi growth-2 103 | T cruzi growth-3 105 | NIH3T3 tox inactive | NIH3T3 tox 2 59
CCCNC(=O)C[C@H]1CC[C@@H]2[C@H](COC[C@@H](O)CN2Cc2ccccc2F)O1	T cruzi growth-1 96.7 (no result: IDH1 R132H inh) | T cruzi growth-2 inactive | T cruzi growth-3 inactive | NIH3T3 tox inactive | NIH3T3 tox 2 inactive
COCC(=O)N1[C@H](C#N)[C@@H](c2ccccc2)[C@@H]1CO	none (no result: IDH1 R132H inh)
C[C@@H]1CN([C@@H](C)CO)S(=O)(=O)c2ccc(C#CC3CC3)cc2O[C@H]1CN(C)C(=O)c1ccccc1	T cruzi growth-1 inconclusive | T cruzi growth-2 inconclusive | T cruzi growth-3 inactive | NIH3T3 tox inactive | NIH3T3 tox 2 48
C[C@H]1CCCCO[C@@H](CN(C)Cc2ccccc2)[C@@H](C)CN([C@@H](C)CO)C(=O)c2cc(NS(=O)(=O)c3ccccc3)ccc2O1	none
C[C@H]1CN([C@@H](C)CO)S(=O)(=O)c2ccc(C#CC3CCCC3)cc2O[C@H]1CN(C)CC1CC1	T cruzi growth-1 inconclusive | T cruzi growth-2 inactive | T cruzi growth-3 inactive | NIH3T3 tox 48 | NIH3T3 tox 2 104
COCC(=O)N1CC2(C1)CN(Cc1nccs1)[C@@H](CO)c1c2c2ccc(OC)cc2n1C	none (no result: T cruzi growth-1, IDH1 R132H inh)
C[C@@H]1CN([C@@H](C)CO)S(=O)(=O)c2ccc(-c3cccc(C#N)c3)cc2O[C@@H]1CN(C)CC1CC1	none
COc1ccc(CN(C)C[C@@H]2OCCCC[C@@H](C)Oc3ccc(NC(=O)Nc4ccccc4)cc3C(=O)N([C@H](C)CO)C[C@H]2C)cc1	T cruzi growth-1 110.5 (no result: IDH1 R132H inh) | T cruzi growth-2 inconclusive | T cruzi growth-3 inactive | NIH3T3 tox inactive | NIH3T3 tox 2 104.2
C[C@@H]1CN([C@@H](C)CO)C(=O)c2cc(NC(=O)CCC(F)(F)F)ccc2O[C@H]1CN(C)S(C)(=O)=O	none
COc1ccc(S(=O)(=O)N2C[C@@H](O)COC[C@@H]3O[C@@H](CC(=O)NCc4ccc(Cl)c(Cl)c4)CC[C@H]32)cc1	T cruzi growth-1 168.4 (no result: IDH1 R132H inh) | T cruzi growth-2 inactive | T cruzi growth-3 inactive | NIH3T3 tox inactive | NIH3T3 tox 2 42.1
COc1ccc(CN2C[C@H](C)[C@@H](OC)CN(C)C(=O)c3ccc(NC(=O)c4nc5ccccc5s4)cc3OC[C@H]2C)cc1	T cruzi growth-1 inconclusive | T cruzi growth-2 110 | T cruzi growth-3 114 | NIH3T3 tox inactive | NIH3T3 tox 2 inactive
Cc1ccccc1-c1ccc([C@H]2[C@@H](CO)N3CCCCN(C(=O)CN4CCOCC4)C[C@@H]23)cc1	T cruzi growth-1 inconclusive (no result: IDH1 R132H inh) | T cruzi growth-2 inactive | T cruzi growth-3 inactive | NIH3T3 tox inactive | NIH3T3 tox 2 inactive
COc1ccc(NC(=O)Nc2nn(Cc3c(F)cccc3Cl)cc2Cl)cc1OC	none (no result: T cruzi growth-1, KDM4C inh, Pf Dd2 inh)
COCC#Cc1ccc([C@H]2[C@H](CO)N3CCCCN(Cc4cncnc4)C[C@@H]23)cc1	T cruzi growth-1 115 (no result: IDH1 R132H inh) | T cruzi growth-2 98 | T cruzi growth-3 inactive | NIH3T3 tox inactive | NIH3T3 tox 2 inactive
C[C@H]1CCCCO[C@H](CN(C)Cc2ccc3c(c2)OCO3)[C@@H](C)CN([C@@H](C)CO)C(=O)c2cc(NS(=O)(=O)c3ccc(F)cc3)ccc2O1	none
C[C@@H]1CCCCO[C@@H](CN(C)C(=O)C2CCCCC2)[C@H](C)CN([C@H](C)CO)C(=O)c2cc(NS(=O)(=O)c3ccc(Cl)cc3)ccc2O1	T cruzi growth-1 inconclusive | T cruzi growth-2 110.3 | T cruzi growth-3 inactive | NIH3T3 tox inactive | NIH3T3 tox 2 99.6
N#Cc1cccc(-c2ccc([C@H]3[C@H]4CN(C(=O)Nc5ccccc5)CCCCN4[C@H]3CO)cc2)c1	none (no result: IDH1 R132H inh)
C/C=C/c1ccc2c(c1)O[C@H](CN(C)C(=O)c1cnccn1)[C@@H](C)CN([C@H](C)CO)S2(=O)=O	none (no result: T cruzi growth-1)
COCC(=O)N1CC[C@@H]2[C@H]1c1cc(-c3cccc(OC)c3)ccc1N(C)[C@H]2CO	T cruzi growth-1 96 (no result: IDH1 R132H inh) | T cruzi growth-2 103 | T cruzi growth-3 106 | NIH3T3 tox inactive | NIH3T3 tox 2 inactive
Cc1noc(C)c1NC(=O)N1C[C@@H](O)COC[C@@H]2O[C@H](CC(=O)NCC3CC3)CC[C@H]21	T cruzi growth-1 inconclusive (no result: Pf Dd2 inh, IDH1 R132H inh) | T cruzi growth-2 inconclusive | T cruzi growth-3 inactive | NIH3T3 tox inactive | NIH3T3 tox 2 inactive
CCCC#Cc1ccc([C@H]2[C@@H](CO)N3CCCCN(Cc4cccnc4)C[C@H]23)cc1	T cruzi growth-1 inconclusive (no result: IDH1 R132H inh) | T cruzi growth-2 108 | T cruzi growth-3 inactive | NIH3T3 tox inactive | NIH3T3 tox 2 102
CO[C@@H]1CN(C)C(=O)c2cc(NC(=O)Nc3cccc(F)c3)ccc2OC[C@@H](C)N(C(C)=O)C[C@H]1C	none
C[C@H]1CN([C@@H](C)CO)C(=O)c2cccc(NC(=O)Nc3ccc(C(F)(F)F)cc3)c2O[C@@H]1CN(C)Cc1ccc(Oc2ccccc2)cc1	T cruzi growth-1 126.8 | T cruzi growth-2 95.8 | T cruzi growth-3 inactive | NIH3T3 tox inactive | NIH3T3 tox 2 105.2
CN1C(=O)c2cc(NC(=O)c3cccc(Cl)c3)ccc2OC[C@@H]2O[C@H](CC(=O)NC3CCCCC3)CC[C@@H]21	T cruzi growth-1 100 (no result: IDH1 R132H inh) | T cruzi growth-2 99 | T cruzi growth-3 inactive | NIH3T3 tox inactive | NIH3T3 tox 2 60
CCCN(C)C[C@H]1OCCCC[C@H](C)Oc2ccc(NC(=O)C3CCCCC3)cc2C(=O)N([C@H](C)CO)C[C@H]1C	T cruzi growth-1 108 | T cruzi growth-2 99 | T cruzi growth-3 inactive | NIH3T3 tox inactive | NIH3T3 tox 2 inactive
C[C@@H]1CN([C@H](C)CO)C(=O)c2cc(NC(=O)Nc3cccc4ccccc34)ccc2O[C@@H](C)CCCCO[C@@H]1CN(C)Cc1ccncc1	none (no result: IDH1 R132H inh)
COc1ccc(C#Cc2ccc3c(c2)[C@@H]2[C@@H](CCN2C(=O)c2ccccc2F)[C@@H](CO)N3)cc1	T cruzi growth-1 106.0 (no result: IDH1 R132H inh) | T cruzi growth-2 102.2 | T cruzi growth-3 inactive | NIH3T3 tox inactive | NIH3T3 tox 2 inactive
